Assay [1] has as its target T1, Mitogen-activated protein kinase 13 (Homo sapiens) (UniProt O15264).
T1 sequence (whole entry): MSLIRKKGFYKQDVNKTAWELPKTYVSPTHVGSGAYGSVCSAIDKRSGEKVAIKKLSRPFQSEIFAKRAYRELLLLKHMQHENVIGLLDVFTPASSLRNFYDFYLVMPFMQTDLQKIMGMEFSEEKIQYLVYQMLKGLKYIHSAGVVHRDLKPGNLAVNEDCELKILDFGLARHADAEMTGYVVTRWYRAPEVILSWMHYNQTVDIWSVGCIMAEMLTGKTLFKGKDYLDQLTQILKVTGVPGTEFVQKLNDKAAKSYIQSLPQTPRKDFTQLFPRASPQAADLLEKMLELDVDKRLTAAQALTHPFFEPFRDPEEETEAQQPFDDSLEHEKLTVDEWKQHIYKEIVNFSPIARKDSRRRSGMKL
In words: Inhibition of p38delta assessed as residual enzyme activity at 10 uM relative to untreated control. In short, it runs like this: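 p38γ and p38δ MAPK run at 5 µM [γ-33P]ATP, and p38α at 50 µM, each with 10 mM Mg acetate. Buffer 50 mM Tris/HCl pH 7.5, 0.1 mM EGTA, 0.1% 2-mercaptoethanol. 10 µM compound, 30 min at 21 °C. P81 filter capture. Residual activity relative to control, duplicates.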

Assay [2] has as its target Glycogen synthase kinase-3 beta (Homo sapiens) (UniProt P49841). In words: Inhibition of GSK3-beta assessed as residual enzyme activity at 10 uM relative to untreated control. Put shortly: (§1)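 Radiometric filter-binding assay at 21 °C for 30 min. Mix: 50 mM Tris/HCl pH 7.5, 0.1 mM EGTA, 0.1% 2-mercaptoethanol, 10 mM Mg acetate and [γ-33P]ATP (800 cpm/pmol) at 5 µM. Stopped with orthophosphoric acid and spotted on P81. Compound at 10 µM; activity given as % remaining versus no-inhibitor control, duplicates. Kinases human full-length unless noted.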

Assay [3] has as its target T2, Serine/threonine-protein kinase Sgk1 (Homo sapiens) (UniProt O00141).
T2 sequence (whole entry): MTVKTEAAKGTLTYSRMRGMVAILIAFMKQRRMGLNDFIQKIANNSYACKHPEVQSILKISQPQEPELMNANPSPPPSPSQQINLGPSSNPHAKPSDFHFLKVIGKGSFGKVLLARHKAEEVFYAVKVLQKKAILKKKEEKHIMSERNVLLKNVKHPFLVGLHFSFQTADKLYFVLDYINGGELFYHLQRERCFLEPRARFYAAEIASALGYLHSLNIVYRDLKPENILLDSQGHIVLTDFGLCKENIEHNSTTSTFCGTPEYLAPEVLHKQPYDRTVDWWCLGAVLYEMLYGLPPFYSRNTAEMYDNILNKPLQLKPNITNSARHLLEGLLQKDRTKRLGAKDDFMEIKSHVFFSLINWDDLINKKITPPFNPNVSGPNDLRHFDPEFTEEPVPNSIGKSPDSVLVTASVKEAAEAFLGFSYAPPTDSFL
The assay is described as follows: Inhibition of SGK1 assessed as residual enzyme activity at 10 uM relative to untreated control. In short, it runs like this: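 Buffer Tris/HCl pH 7.5, EGTA and 2-mercaptoethanol. 30 min at 21 °C, compound at 10 µM. P81 filter read-out. Residual activity versus control, duplicates.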

For assay [4], the target named is Serine/threonine-protein kinase PAK 5 (Homo sapiens) (UniProt Q9P286). In words: Inhibition of PAK5 assessed as residual enzyme activity at 10 uM relative to untreated control. Put shortly: (§2)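 Kinases of human origin, except CK1δ, which is rat. Run in 50 mM Tris/HCl pH 7.5, 0.1 mM EGTA, 0.1% 2-mercaptoethanol and 10 mM Mg acetate, with [γ-33P]ATP at 20 µM, 30 min at 21 °C. Acid-stopped and captured on P81 filters. Compound tested at 10 µM; residual % of uninhibited control, duplicate determinations.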
Sequence of Serine/threonine-protein kinase PAK 5 (Homo sapiens) (Q9P286 whole entry, looked up): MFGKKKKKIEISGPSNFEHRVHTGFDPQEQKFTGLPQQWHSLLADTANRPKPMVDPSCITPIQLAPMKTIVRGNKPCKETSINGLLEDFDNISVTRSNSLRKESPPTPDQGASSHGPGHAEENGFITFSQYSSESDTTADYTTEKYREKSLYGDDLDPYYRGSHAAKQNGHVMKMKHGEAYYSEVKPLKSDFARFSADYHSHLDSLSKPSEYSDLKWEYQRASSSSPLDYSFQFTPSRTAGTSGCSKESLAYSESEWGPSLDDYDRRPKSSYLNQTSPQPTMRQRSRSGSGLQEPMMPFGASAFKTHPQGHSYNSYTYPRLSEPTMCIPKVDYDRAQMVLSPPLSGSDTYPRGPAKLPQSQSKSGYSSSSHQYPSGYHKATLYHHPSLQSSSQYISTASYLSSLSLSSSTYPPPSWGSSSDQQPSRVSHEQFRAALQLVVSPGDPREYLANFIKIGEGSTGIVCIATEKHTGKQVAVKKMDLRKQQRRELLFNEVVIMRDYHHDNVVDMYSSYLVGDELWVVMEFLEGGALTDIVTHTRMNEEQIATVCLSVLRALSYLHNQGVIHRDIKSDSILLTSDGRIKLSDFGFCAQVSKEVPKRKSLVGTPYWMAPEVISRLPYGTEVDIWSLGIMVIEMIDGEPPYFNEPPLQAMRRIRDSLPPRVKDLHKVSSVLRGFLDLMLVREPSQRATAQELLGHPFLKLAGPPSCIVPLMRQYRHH

For the next assay, the system named is RSK1 (Rattus norvegicus). The assay is described as follows: Inhibition of RSK1 assessed as residual enzyme activity at 10 uM relative to untreated control.
The target in assay [5] is RAC-beta serine/threonine-protein kinase (Homo sapiens) (UniProt P31751). The assay is described as follows: Inhibition of PKBbeta assessed as residual enzyme activity at 10 uM relative to untreated control. In short, it runs like this: (§3)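 Assayed with [γ-33P]ATP at 50 µM and 10 mM Mg acetate in 50 mM Tris/HCl pH 7.5, 0.1 mM EGTA, 0.1% 2-mercaptoethanol, 30 min, 21 °C. Phosphoric acid stop, P81 filter capture. ERK2 and Lck are mouse; AMPK is rat. 10 µM compound; % activity remaining relative to control without inhibitor, duplicates.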

Assay [6] addresses Mitogen-activated protein kinase 10 (Homo sapiens) (UniProt P53779). In words: Inhibition of JNK3 assessed as residual enzyme activity at 10 uM relative to untreated control. Put shortly:
as §3

The target of assay [7] is Homeodomain-interacting protein kinase 2 (Homo sapiens) (UniProt Q9H2X6). In words: Inhibition of HIPK2 assessed as residual enzyme activity at 10 uM relative to untreated control. Put shortly:
as §1

Assay [8] concerns the target MAP/microtubule affinity-regulating kinase 3 (Homo sapiens) (UniProt P27448). The assay is described as follows: Inhibition of MARK3 assessed as residual enzyme activity at 10 uM relative to untreated control. In short, it runs like this:
as §1

Assay [9] concerns the target Serine/threonine-protein kinase PAK 4 (Homo sapiens) (UniProt O96013). In words: Inhibition of PAK4 assessed as residual enzyme activity at 10 uM relative to untreated control. Put shortly:
as §1

Assay [10] deals with Cyclin-dependent kinase 2/cyclin A (Homo sapiens) (UniProt P24941+P20248+P78396). In words: Inhibition of CDK2/Cyclin A assessed as residual enzyme activity at 10 uM relative to untreated control. The format is protein-complex assay. Put shortly:
as §2

The target of assay [11] is Protein kinase C alpha type (Homo sapiens) (UniProt P17252). The assay is described as follows: Inhibition of PKCalpha assessed as residual enzyme activity at 10 uM relative to untreated control. In short, it runs like this: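 Histone H1 (0.1 mg/mL) as substrate, 20 µM [γ-33P]ATP, 10 mM Mg acetate. Run 30 min at 21 °C with 10 µM compound. Radiolabel captured on P81 filters. Expressed as % of uninhibited control, duplicates.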

For assay [12], the target named is Calcium/calmodulin-dependent protein kinase type 1 (Homo sapiens) (UniProt Q14012). In words: Inhibition of CaMK1 assessed as residual enzyme activity at 10 uM relative to untreated control.
Sequence of Calcium/calmodulin-dependent protein kinase type 1 (Homo sapiens) (Q14012 whole entry, looked up): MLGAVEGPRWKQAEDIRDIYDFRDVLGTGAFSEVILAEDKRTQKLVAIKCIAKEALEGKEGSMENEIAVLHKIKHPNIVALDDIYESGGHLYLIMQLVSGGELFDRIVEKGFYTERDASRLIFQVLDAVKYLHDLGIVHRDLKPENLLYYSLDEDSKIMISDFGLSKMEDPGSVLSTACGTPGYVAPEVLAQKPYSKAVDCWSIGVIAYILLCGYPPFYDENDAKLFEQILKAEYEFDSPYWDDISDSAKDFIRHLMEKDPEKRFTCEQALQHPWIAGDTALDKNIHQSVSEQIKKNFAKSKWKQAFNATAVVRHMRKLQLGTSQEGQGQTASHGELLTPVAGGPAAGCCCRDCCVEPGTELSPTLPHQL
Assay [13] has as its target Serine/threonine-protein kinase pim-2 (Homo sapiens) (UniProt Q9P1W9). The assay is described as follows: Inhibition of Pim-2 assessed as residual enzyme activity at 10 uM relative to untreated control.
The target of assay [14] is Serine/threonine-protein kinase Chk2 (Homo sapiens) (UniProt O96017). The assay is described as follows: Inhibition of CHK2 assessed as residual enzyme activity at 10 uM relative to untreated control. In short, it runs like this: as §2
Sequence of Serine/threonine-protein kinase Chk2 (Homo sapiens) (O96017 whole entry): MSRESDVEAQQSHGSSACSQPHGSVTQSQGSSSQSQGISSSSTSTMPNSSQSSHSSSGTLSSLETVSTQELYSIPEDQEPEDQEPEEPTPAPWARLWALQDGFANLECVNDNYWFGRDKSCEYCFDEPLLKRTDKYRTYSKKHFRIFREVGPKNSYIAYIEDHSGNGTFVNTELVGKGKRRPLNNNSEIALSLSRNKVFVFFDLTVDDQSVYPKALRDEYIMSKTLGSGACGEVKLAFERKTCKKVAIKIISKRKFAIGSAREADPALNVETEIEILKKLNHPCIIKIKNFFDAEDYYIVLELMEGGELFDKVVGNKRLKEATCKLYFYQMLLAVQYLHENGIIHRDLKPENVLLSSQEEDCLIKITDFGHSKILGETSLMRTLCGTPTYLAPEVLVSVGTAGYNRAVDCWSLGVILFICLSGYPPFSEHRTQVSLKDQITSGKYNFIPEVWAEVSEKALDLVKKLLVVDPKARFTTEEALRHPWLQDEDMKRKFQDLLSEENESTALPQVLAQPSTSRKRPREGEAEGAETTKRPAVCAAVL
The target of assay [15] is MAP kinase-activated protein kinase 3 (Homo sapiens) (UniProt Q16644). The assay is described as follows: Inhibition of MAPKAPK3 assessed as residual enzyme activity at 10 uM relative to untreated control. Put shortly:
as §2

Sequence of Serine/threonine-protein kinase pim-2 (Homo sapiens) (Q9P1W9 whole entry, looked up): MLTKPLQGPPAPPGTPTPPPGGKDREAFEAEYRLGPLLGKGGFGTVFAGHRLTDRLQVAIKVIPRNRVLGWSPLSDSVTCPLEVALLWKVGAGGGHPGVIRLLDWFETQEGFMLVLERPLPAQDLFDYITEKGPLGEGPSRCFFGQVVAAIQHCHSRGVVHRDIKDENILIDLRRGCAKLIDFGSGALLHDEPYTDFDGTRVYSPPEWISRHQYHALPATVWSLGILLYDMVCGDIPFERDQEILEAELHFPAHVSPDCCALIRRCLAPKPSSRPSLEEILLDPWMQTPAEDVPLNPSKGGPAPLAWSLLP
Sequence of Homeodomain-interacting protein kinase 2 (Homo sapiens) (Q9H2X6 whole entry, looked up): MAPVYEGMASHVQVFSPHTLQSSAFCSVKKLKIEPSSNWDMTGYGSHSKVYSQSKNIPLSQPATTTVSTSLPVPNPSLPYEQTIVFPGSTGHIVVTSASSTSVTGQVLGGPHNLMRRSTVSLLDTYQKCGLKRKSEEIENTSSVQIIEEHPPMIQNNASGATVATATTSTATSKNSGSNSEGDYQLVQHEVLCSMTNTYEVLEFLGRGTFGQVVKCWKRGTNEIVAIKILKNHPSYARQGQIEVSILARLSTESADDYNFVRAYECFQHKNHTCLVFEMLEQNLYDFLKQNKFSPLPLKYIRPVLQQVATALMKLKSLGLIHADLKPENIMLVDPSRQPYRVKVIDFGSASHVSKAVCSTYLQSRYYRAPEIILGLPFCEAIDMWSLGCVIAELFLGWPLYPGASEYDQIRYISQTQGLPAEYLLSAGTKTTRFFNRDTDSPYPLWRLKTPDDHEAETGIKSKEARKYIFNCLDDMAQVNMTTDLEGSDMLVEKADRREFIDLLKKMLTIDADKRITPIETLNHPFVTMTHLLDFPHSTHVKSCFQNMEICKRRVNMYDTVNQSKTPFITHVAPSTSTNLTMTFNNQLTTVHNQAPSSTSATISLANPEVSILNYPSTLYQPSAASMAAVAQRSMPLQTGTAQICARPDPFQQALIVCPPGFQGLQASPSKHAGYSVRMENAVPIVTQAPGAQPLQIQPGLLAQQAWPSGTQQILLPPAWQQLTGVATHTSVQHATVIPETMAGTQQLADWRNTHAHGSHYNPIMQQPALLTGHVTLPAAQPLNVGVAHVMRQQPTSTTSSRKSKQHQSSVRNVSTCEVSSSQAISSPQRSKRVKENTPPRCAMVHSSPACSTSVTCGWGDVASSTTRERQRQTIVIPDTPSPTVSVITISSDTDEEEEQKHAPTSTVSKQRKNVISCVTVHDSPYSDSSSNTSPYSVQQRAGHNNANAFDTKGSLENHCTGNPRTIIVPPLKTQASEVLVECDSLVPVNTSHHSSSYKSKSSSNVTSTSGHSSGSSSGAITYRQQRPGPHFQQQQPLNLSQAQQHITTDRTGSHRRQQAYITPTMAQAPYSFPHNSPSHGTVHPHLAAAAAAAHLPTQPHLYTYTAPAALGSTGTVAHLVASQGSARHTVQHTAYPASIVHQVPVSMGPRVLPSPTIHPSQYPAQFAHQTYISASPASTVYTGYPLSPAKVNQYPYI
Sequence of MAP kinase-activated protein kinase 3 (Homo sapiens) (Q16644 whole entry, looked up): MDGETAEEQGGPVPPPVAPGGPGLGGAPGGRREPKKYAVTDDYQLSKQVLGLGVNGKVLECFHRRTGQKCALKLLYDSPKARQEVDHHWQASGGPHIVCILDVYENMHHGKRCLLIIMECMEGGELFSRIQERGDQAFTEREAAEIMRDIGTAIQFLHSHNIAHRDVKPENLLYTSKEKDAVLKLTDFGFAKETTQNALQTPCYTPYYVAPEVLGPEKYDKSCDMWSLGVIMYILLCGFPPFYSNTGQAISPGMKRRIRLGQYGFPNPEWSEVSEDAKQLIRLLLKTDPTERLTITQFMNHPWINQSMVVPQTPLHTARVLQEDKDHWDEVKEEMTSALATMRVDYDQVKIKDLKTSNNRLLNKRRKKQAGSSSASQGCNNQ
Sequence of Serine/threonine-protein kinase PAK 4 (Homo sapiens) (O96013 whole entry, looked up): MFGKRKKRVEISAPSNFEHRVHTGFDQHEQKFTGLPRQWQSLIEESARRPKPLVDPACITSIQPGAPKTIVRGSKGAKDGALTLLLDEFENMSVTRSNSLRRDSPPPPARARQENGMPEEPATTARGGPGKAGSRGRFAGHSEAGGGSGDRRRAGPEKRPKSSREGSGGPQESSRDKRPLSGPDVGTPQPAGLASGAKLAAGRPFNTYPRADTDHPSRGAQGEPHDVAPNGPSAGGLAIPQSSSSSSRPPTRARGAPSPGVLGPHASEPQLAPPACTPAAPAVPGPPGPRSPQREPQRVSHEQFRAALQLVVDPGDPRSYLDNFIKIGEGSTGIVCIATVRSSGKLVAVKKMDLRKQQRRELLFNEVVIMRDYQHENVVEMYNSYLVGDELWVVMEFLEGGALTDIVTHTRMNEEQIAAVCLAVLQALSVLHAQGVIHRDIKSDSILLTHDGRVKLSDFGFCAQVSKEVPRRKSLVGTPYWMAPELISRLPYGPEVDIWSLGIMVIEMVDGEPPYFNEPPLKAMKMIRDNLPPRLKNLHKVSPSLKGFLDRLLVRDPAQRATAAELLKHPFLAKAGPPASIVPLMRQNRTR

In the case of `c1ccc2c(c1)[nH]c1c2ccc2cc[nH]c21`, the Activity in assay [1] was determined as 78%; in assay [2] it was 111%; in assay [3] it was 82%; in assay [4], 82%; with RSK1 (Rattus norvegicus), 105%; in assay [5], 107%. Further, the Activity came out at 108% in assay [6]; 59% in assay [7]; 116% in [8]; 84% in assay [9]; 97% in assay [10]; 111% in assay [11]. The Activity in [12] was determined as 29%; in [13], 62%; in [14], 58%; in assay [15] it was 89%.

As to `O=Cc1c[nH]c2c1ccc1c3ccccc3[nH]c12`, the Activity in assay [2] turned out to be 88%; in assay [3], 64%; in assay [4], 87%; in assay [5], 98%; in [6] it was 113%; in assay [8], 88%. The Activity was 88% in assay [9]; 74% in assay [10]; 84% in assay [11]; 71% in assay [12]; 69% in assay [15].

Take `O=Cc1c[nH]c2ccc3c4ccccc4[nH]c3c12`: the Activity in assay [1] came out at 83%; in [2], 96%; in assay [3] it was 105%; in [4], 96%; in the assay on RSK1 (Rattus norvegicus), 120%; in [5] it was 107%. Moreover, the Activity in assay [6] was 96%; in assay [7] it was 95%; in assay [8], 105%; in assay [9], 88%; in [10], 109%; in assay [11], 95%. Moreover, the Activity in assay [12] is 36%; in assay [13], 102%; in [14], 89%; in assay [15] it was 90%.

On to `c1ccc2c(c1)[nH]c1c3cc[nH]c3ccc21`, for which the Activity in [1] came to 89%; in assay [2], 102%; in assay [3], 102%; in assay [4], 99%; in the assay with RSK1 (Rattus norvegicus), 99%; in assay [5], 107%. Further, the Activity in [6] is 111%; in [7], 72%; in assay [8], 94%; in assay [9] it was 84%; in [10] it was 95%; in assay [11], 103%. Also, the Activity in [12] was found to be 80%; in assay [13] it was 77%; in assay [14], 73%; in assay [15], 88%.

These data come from ChEMBL document CHEMBL1154186, “Synthesis, kinase inhibitory potencies, and in vitro antiproliferative evaluation of new Pim kinase inhibitors” (J Med Chem, 2009).
